We go through 25 compounds from ChEMBL document CHEMBL3352048, “Development of 2-(4-oxoquinazolin-3(4H)-yl)acetamide derivatives as novel enoyl-acyl carrier protein reductase (InhA) inhibitors for the treatment of tuberculosis” (Eur J Med Chem, 2014).

Converted amounts (≈) assume the structure as drawn. Bounds are passed on as bounds.

As usually defined, the inhibition is the drop in the measured response relative to a control, in per cent. The term MIC denotes the lowest concentration found to suppress growth. One may read the IC50 as the concentration that inhibits the measured activity by half.

Data set [1] deals with T1, Enoyl-[acyl-carrier-protein] reductase [NADH] (Mycobacterium tuberculosis) (UniProt P9WGR1).
T1 sequence (whole entry): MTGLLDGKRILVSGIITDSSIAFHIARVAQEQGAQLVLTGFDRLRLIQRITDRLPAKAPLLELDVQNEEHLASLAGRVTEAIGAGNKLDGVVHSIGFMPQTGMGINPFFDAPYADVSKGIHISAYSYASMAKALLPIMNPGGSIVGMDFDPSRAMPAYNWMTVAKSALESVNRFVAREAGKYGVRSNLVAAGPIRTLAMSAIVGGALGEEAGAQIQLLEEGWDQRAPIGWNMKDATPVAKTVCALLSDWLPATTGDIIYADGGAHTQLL
Kind of data set: Inhibition of Mycobacterium tuberculosis recombinant InhA expressed in Escherichia coli BL21 (DE3) using 2-trans-decenoyl substrate at 10 uM by spectrophotometry. In outline:
(§1)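 Recombinant M. tuberculosis InhA was expressed in E. coli and purified. Inhibition was screened as percent inhibition at 10 µM. IC50 values came from dose-response curves of log concentration versus % inhibition.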

Data set [2] relates to Mycobacterium tuberculosis. Kind of data set: Antimycobacterial activity against Mycobacterium tuberculosis H37Rv ATCC 27294 after 28 days by two-fold serial dilution assay. The format is functional. The following applies: H37Rv ATCC 27294, 672 h. In outline:
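Agar dilution test against M. tuberculosis H37Rv (ATCC27294). Drug concentrations ran from 50 µg/mL to 0.78 µg/mL, tested in duplicate. MIC was taken as the minimum concentration inhibiting growth.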

Data set [3] can be described thus: Cytotoxicity against mouse RAW264.7 cells at 100 uM after 72 hrs by MTT assay. In kind it is cell-based. The following applies: read-out: INH. In a few lines:
(§2)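 RAW 264.7 mouse leukemic monocyte macrophages were exposed to compound for 72 h, tested at concentrations up to 100 µM. Viability was read as MTT conversion to formazan (CellTiter 96 non-radioactive proliferation assay). Results are reported as percentage inhibition.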
(In general: Tetrazolium assays rely on reduction of a dye to a coloured formazan, in cell work by metabolically active cells.)

The target in data set [4] is T2, Enoyl-[acyl-carrier-protein] reductase [NADH] (Mycobacterium tuberculosis, UniProt P9WGR1).
T2 sequence (P9WGR1 whole entry): T1 sequence (whole entry)
Kind of data set: Inhibition of Mycobacterium tuberculosis recombinant InhA expressed in Escherichia coli BL21 (DE3) using 2-trans-decenoyl substrate by spectrophotometry. In outline: as §1

The test system of data set [5] is Mycobacterium tuberculosis. Kind of data set: Antimycobacterial activity against Mycobacterium tuberculosis H37Rv ATCC 27294 after 28 days by two-fold serial dilution assay in presence of […] piperine efflux pump inhibitor. The format is functional. As to conditions: H37Rv ATCC 27294, 672 h.
The nature of data set [6]: Cytotoxicity against mouse RAW264.7 cells at 50 uM after 72 hrs by MTT assay. The format is cell-based. The following applies: read-out: INH. In a few lines:
as §2

Regarding `O=C(Cn1cnc2ccccc2c1=O)Nc1cc(Cl)ccc1Cl`, the inhibition in data set [1] was found to be 16.3%.

`CC[C@@H](CO)NCCN[C@@H](CC)CO` [ETHAMBUTOL]: 7.64 µM (≈ 1.56 µg/mL) was the least that counted as inhibitory in data set [2] (MIC).

In turn, `CO[C@H]1/C=C/O[C@@]2(C)Oc3c(C)c(O)c4c(O)c(c(/C=N/N5CCN(C)CC5)c(O)c4c3C2=O)NC(=O)/C(C)=C\C=C\[C@H](C)[C@H](O)[C@@H](C)[C@@H](O)[C@@H](C)[C@H](OC(C)=O)[C@@H]1C` [RIFAMPIN] gave an MIC in data set [2] of 0.15 µM (≈ 0.123 µg/mL).

Consider `CC1COc2c(N3CCN(C)CC3)c(F)cc3c(=O)c(C(=O)O)cn1c23` (stereo not drawn) [OFLOXACIN], for which the MIC in data set [2] was determined as 2.16 µM (≈ 0.781 µg/mL).

For the compound `O=C(Cn1cnc2ccc(Cl)cc2c1=O)Nc1cc(C(F)(F)F)ccc1Cl`, the cytotoxicity at 72 h, 100 µM in data set [3] amounted to 53.6%. Further, the inhibition in data set [1] turned out to be 80.1%. In addition, the IC50 in data set [4] was found to be 4.56 µM. Besides, the MIC in data set [5] turned out to be 1.87 µM; in data set [2], 3.74 µM (≈ 1.56 µg/mL). Also, in data set [6], the cytotoxicity at 72 h, 50 µM was 48.9%.

As for `O=C(Cn1cnc2ccccc2c1=O)NCc1nc2ccc([N+](=O)[O-])cc2s1`, the cytotoxicity at 72 h, 100 µM in data set [3] amounted to 50.5%. In addition, the inhibition in data set [1] worked out at 72.2%. For the same compound, the IC50 in data set [4] was found to be 5.12 µM. In addition, the figures for the MIC in data set [5] and in data set [2] were 1.02 µM and 4.09 µM (≈ 1.62 µg/mL), respectively. In data set [6], the cytotoxicity at 72 h, 50 µM was found to be 13.1%.

Regarding `Cc1nc2ccc(Cl)cc2c(=O)n1CC(=O)Nc1ccccc1`, the cytotoxicity at 72 h, 100 µM in data set [3] was determined as 28.7%. In addition, the inhibition in data set [1] came to 88.1%. The half-maximal inhibitory concentration (IC50) in data set [4] was found to be 3.12 µM. In addition, the MIC in data set [5] was 2.38 µM; in data set [2] it was 4.76 µM (≈ 1.56 µg/mL). Moreover, the cytotoxicity at 72 h, 50 µM in data set [6] came to 19.9%.

Turning to `O=C(Cn1cnc2ccccc2c1=O)Nc1cc(C(F)(F)F)ccc1Cl`, the cytotoxicity at 72 h, 100 µM in data set [3] amounted to 35.6%. For the same compound, the inhibition in data set [1] amounted to 58.1%. Besides, the IC50 in data set [4] was 8.16 µM. Besides, the MIC is 2.04 µM in data set [5] and 8.18 µM (≈ 3.12 µg/mL) in data set [2]. Also, in data set [6], the cytotoxicity at 72 h, 50 µM worked out at 10.1%.

Regarding `Cc1nc2ccc(Cl)cc2c(=O)n1CC(=O)NCc1nc2ccc([N+](=O)[O-])cc2s1`, the cytotoxicity at 72 h, 100 µM in data set [3] was 33.7%. Moreover, the inhibition in data set [1] turned out to be 54.1%. This compound also came in with an MIC in data set [2] of 58.2 µM (≈ 25.8 µg/mL). The cytotoxicity at 72 h, 50 µM in data set [6] was 28.4%.

Take `O=C(Cn1cnc2ccccc2c1=O)Nc1ccccc1`: the cytotoxicity at 72 h, 100 µM in data set [3] turned out to be 31.1%. Moreover, the inhibition in data set [1] was determined as 52.1%. Further, the results for the minimal inhibitory concentration (MIC) in data set [5] and in data set [2] were 5.58 µM and 11.2 µM (≈ 3.12 µg/mL), respectively. Also, the cytotoxicity at 72 h, 50 µM in data set [6] was 21.2%.

`O=C(Cn1cnc2ccc(Cl)cc2c1=O)Nc1ccccc1`: the cytotoxicity at 72 h, 100 µM in data set [3] came out at 53%. In data set [1], the inhibition was determined as 58.3%. Moreover, the IC50 in data set [4] was 7.78 µM. The minimal inhibitory concentration (MIC) came to 1.24 µM in data set [5] and 4.97 µM (≈ 1.56 µg/mL) in data set [2]. Further, the cytotoxicity at 72 h, 50 µM in data set [6] came to 3.51%.

Consider `Cc1nc2ccc(Cl)cc2c(=O)n1CC(=O)NCc1ccco1`, for which the cytotoxicity at 72 h, 100 µM in data set [3] is 5.37%. Besides, the inhibition in data set [1] stood at 78.1%. Besides, the IC50 in data set [4] is 4.52 µM. For the same compound, the MIC in data set [5] was found to be 1.17 µM; in data set [2], 4.7 µM (≈ 1.56 µg/mL). Moreover, the cytotoxicity at 72 h, 50 µM in data set [6] is 3.36%.

`O=C(Cn1cnc2ccc(Cl)cc2c1=O)NCc1cccs1`: in data set [3], the cytotoxicity at 72 h, 100 µM is 45.2%. Also, the inhibition in data set [1] was found to be 68.9%. The IC50 in data set [4] came out at 7.12 µM. Besides, the MIC in data set [5] stood at 2.33 µM; in data set [2], 9.36 µM (≈ 3.12 µg/mL). Further, the cytotoxicity at 72 h, 50 µM in data set [6] was determined as 32.4%.

For `O=C(Cn1cnc2ccccc2c1=O)NCc1ccco1`, the cytotoxicity at 72 h, 100 µM in data set [3] is 13.7%. In addition, the inhibition in data set [1] came to 46.1%. Moreover, the MIC in data set [5] was 2.75 µM; in data set [2], 5.5 µM (≈ 1.56 µg/mL). The cytotoxicity at 72 h, 50 µM in data set [6] was determined as 1.96%.

Turning to `Cc1nc2ccccc2c(=O)n1CC(=O)Nc1ccccc1`, the cytotoxicity at 72 h, 100 µM in data set [3] was determined as 29.7%. In addition, in data set [1], the inhibition was determined as 60.1%. Moreover, in data set [4], the IC50 worked out at 8.92 µM. Besides, the MIC in data set [5] turned out to be 5.31 µM; in data set [2] it was 10.7 µM (≈ 3.12 µg/mL). Further, the cytotoxicity at 72 h, 50 µM in data set [6] turned out to be 11.2%.

As for `Cc1nc2ccccc2c(=O)n1CC(=O)NCc1ccco1`, the cytotoxicity at 72 h, 100 µM in data set [3] stood at 41.5%. The inhibition in data set [1] worked out at 70.1%. The IC50 in data set [4] worked out at 6.86 µM. The MIC amounted to 42 µM in data set [5] and 84.1 µM (≈ 25 µg/mL) in data set [2]. Also, the cytotoxicity at 72 h, 50 µM in data set [6] amounted to 25.5%.

On to `Cc1cccc(NC(=O)Cn2cnc3ccccc3c2=O)c1`, for which the inhibition in data set [1] is 14.5%.

Take `O=C(Cn1cnc2ccc(Cl)cc2c1=O)NCc1ccco1`: the cytotoxicity at 72 h, 100 µM in data set [3] was found to be 42.5%. Moreover, the inhibition in data set [1] was 82.4%. Besides, in data set [4], the IC50 amounted to 3.12 µM. The results for the MIC in data set [5] and in data set [2] were 4.91 µM and 4.91 µM (≈ 1.56 µg/mL), respectively. In data set [6], the cytotoxicity at 72 h, 50 µM came out at 30.7%.

`O=C(Cn1cnc2ccc(Cl)cc2c1=O)NCc1nc2ccc([N+](=O)[O-])cc2s1`: the cytotoxicity at 72 h, 100 µM in data set [3] amounted to 62.8%. For the same compound, in data set [1], the inhibition was 45.6%. For the same compound, the figures for the MIC in data set [5] and in data set [2] were 30.1 µM and 30.1 µM (≈ 12.9 µg/mL), respectively. Also, the cytotoxicity at 72 h, 50 µM in data set [6] worked out at 15.8%.

As to `Cc1nc2ccccc2c(=O)n1CC(=O)NCc1cccs1`, the cytotoxicity at 72 h, 100 µM in data set [3] stood at 38.6%. Besides, the inhibition in data set [1] was 68.2%. Besides, the IC50 in data set [4] was found to be 6.01 µM. Further, the MIC in data set [5] worked out at 4.97 µM; in data set [2], 9.97 µM (≈ 3.12 µg/mL). Also, in data set [6], the cytotoxicity at 72 h, 50 µM was 35.6%.

Consider `O=C(Cn1cnc2ccccc2c1=O)NCc1cccs1`, for which, in data set [3], the cytotoxicity at 72 h, 100 µM turned out to be 41.4%. Moreover, the inhibition in data set [1] worked out at 33.7%. In addition, the MIC in data set [5] was determined as 1.3 µM; in data set [2], 5.21 µM (≈ 1.56 µg/mL). For the same compound, the cytotoxicity at 72 h, 50 µM in data set [6] worked out at 4.38%.

In the case of `Cc1nc2ccccc2c(=O)n1CC(=O)NCc1nc2ccc([N+](=O)[O-])cc2s1`, the cytotoxicity at 72 h, 100 µM in data set [3] is 37.4%. Also, in data set [1], the inhibition was determined as 64%. The IC50 in data set [4] came to 6.16 µM. Moreover, in data set [2], the MIC is greater than 63.2 µM. Besides, the cytotoxicity at 72 h, 50 µM in data set [6] turned out to be 34%.

Turning to `O=C(Cn1cnc2ccccc2c1=O)Nc1nccs1`, the inhibition in data set [1] was 31%.

Consider `NNC(=O)c1ccncc1` [ISONIAZID], for which the MIC in data set [2] turned out to be 0.72 µM (≈ 0.0987 µg/mL).

`Cc1nc2ccc(Cl)cc2c(=O)n1CC(=O)NCc1cccs1`: in data set [3], the cytotoxicity at 72 h, 100 µM is 51.7%. In data set [1], the inhibition is 70.2%. For the same compound, in data set [4], the IC50 is 6.76 µM. Besides, the figures for the minimum inhibitory concentration (MIC) in data set [5] and in data set [2] were 4.48 µM and 18 µM (≈ 6.25 µg/mL), respectively. In addition, the cytotoxicity at 72 h, 50 µM in data set [6] was found to be 47.5%.
